These results are taken from ChEMBL document CHEMBL4339190, “2,6-Disubstituted imidazo[2,1-b][1,3,4]thiadiazole derivatives as potent staphylococcal biofilm inhibitors” (Eur J Med Chem, 2019).

The structures appear in SMILES notation. Calls of active or inactive are those of the source. The calls are words filed in the database; no cut-off is given here.

Series [1] has as its system Staphylococcus aureus. Nature of the series: Antibiofilm activity against Staphylococcus aureus ATCC 6538 incubated for 24 hrs by crystal violet-staining based assay. The series is classed as functional. The method in brief:
(§1)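 Biofilm prevention: 0.5 McFarland inoculum (2.5 µL) in 100 µL TSB with 2% w/v glucose, compound present from the start over 100–0.1 µg/mL, 37 °C 24 h. Washed with PBS, stained 0.1% w/v crystal violet 30 min, eluted with 33% v/v acetic acid, read at 570 nm. BIC50 (50% inhibition versus untreated control) derived by linear regression; triplicate, repeated at least twice.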

The subject of series [2] is Escherichia coli. The series is described as follows: Antibiofilm activity against Escherichia coli ATCC 25922 assessed as inhibition of biofilm formation at 100 ug/ml incubated for 24 hrs by crystal violet-staining based assay. The series is classed as functional. Particulars: ATCC 25922, 24 h.
Series [3] has as its system Staphylococcus aureus. Nature of the series: Antibiofilm activity against 24 hrs preformed biofilm of Staphylococcus aureus ATCC 25923 assessed as dispersion of bacteria incubated for 24 hrs by crystal violet-staining based assay. The format is functional, organism-based. Particulars: ATCC 25923, 24 h. The procedure, abridged:
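Preformed biofilm: 0.5 McFarland suspension (2.5 µl) grown 24 h in TSB with 2% w/v glucose. Wells washed twice with PBS and refilled with fresh TSB, then compound added at graded concentrations starting at or above the planktonic MIC. Incubated a further 24 h at 37 °C, washed, heat-fixed 60 °C 1 h, 0.1% crystal violet 30 min, dye solubilized, A540. Percent inhibition versus untreated growth control; triplicate, repeated at least twice.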

Series [4] concerns Staphylococcus epidermidis. The series is described as follows: Antimicrobial activity against Staphylococcus epidermidis ATCC 12228 assessed as growth inhibition of planktonic forms incubated for 24 hrs. The format is organism-based. Particulars: in vitro. The method in brief: (§2)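 Broth microdilution in tryptic soy broth. Two-fold series 100 to 0.75 μg/mL made from a 1 mg/mL stock in 0.9% NaCl. Inoculum ~10⁶ cfu/mL taken from a 24 h culture, 37 °C 24 h.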

In series [5] the test system is Staphylococcus aureus. The series is described as follows: Antibiofilm activity against Staphylococcus aureus ATCC 25923 incubated for 24 hrs by crystal violet-staining based assay. The format is functional. The method in brief: as §1
Series [6] relates to Staphylococcus aureus. Nature of the series: Antimicrobial activity against Staphylococcus aureus ATCC 25923 assessed as growth inhibition of planktonic forms incubated for 24 hrs. The format is organism-based. Particulars: in vitro. The procedure, abridged:
as §2

Series [7] concerns Pseudomonas aeruginosa. Nature of the series: Antibiofilm activity against Pseudomonas aeruginosa ATCC 15442 assessed as inhibition of biofilm formation at 100 ug/ml incubated for 24 hrs by crystal violet-staining based assay. Particulars: ATCC 15442, 24 h. The format is functional.
The subject of series [8] is Staphylococcus aureus. The series is described as follows: Antimicrobial activity against Staphylococcus aureus ATCC 6538 assessed as growth inhibition of planktonic forms incubated for 24 hrs. The format is organism-based. Particulars: in vitro. The procedure, abridged:
as §2

In series [9] the test system is Pseudomonas aeruginosa. Nature of the series: Antimicrobial activity against Pseudomonas aeruginosa ATCC 15442 assessed as growth inhibition of planktonic forms incubated for 24 hrs. The series is classed as organism-based. Particulars: in vitro. The procedure, abridged: as §2
Series [10] deals with Escherichia coli. Nature of the series: Antimicrobial activity against Escherichia coli ATCC 25922 assessed as growth inhibition of planktonic forms incubated for 24 hrs. Particulars: in vitro. The series is classed as organism-based. The procedure, abridged: as §2
Series [11] relates to Staphylococcus epidermidis. The series is described as follows: Antibiofilm activity against Staphylococcus epidermidis ATCC 12228 incubated for 24 hrs by crystal violet-staining based assay. The format is functional. The method in brief: as §1
For another series, the system named is Bacteria. Nature of the series: Inhibition of recombinant bacterial SrtA at 100 uM using 5-FAM/QXL 520 Sortase as substrate preincubated for 10 mins followed by substrate addition and measured every 5 mins for 60 mins by fluorescence assay. The procedure, abridged: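 FRET kit assay: 2.5 µg/ml recombinant SrtA, 4 µM fluorescent peptide substrate, compound at 100 µM in 1% DMSO. Compound and enzyme added first, then substrate. Fluorescence (Ex/Em 490/520 nm) recorded every 5 min for 60 min. Substrate without enzyme served as negative control and 4-(hydroxymercuri)benzoic acid as positive control.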

For `Br.COc1ccc(OC)c(-c2cn3nc(-c4c[nH]c5ccccc45)sc3n2)c1`, the MBIC50 came to 18.5 µM in the series on Staphylococcus aureus [1], 1.2 µM with Staphylococcus aureus [5] and 29.9 µM in series [11]. The inhibition result (with Staphylococcus aureus [1]; with Staphylococcus aureus [5]; in [11]) was “Dose-dependent effect” each time. Moreover, the inhibition at 100 µg/mL in the series with Escherichia coli [2] and in the series with Pseudomonas aeruginosa [7] was < 15% each time. Besides, the IC50 with Staphylococcus aureus [3] was 142 µg/mL. Further, the MIC (in series [4]; in the series with Staphylococcus aureus [6]; in the series on Staphylococcus aureus [8]; in the series with Pseudomonas aeruginosa [9]; in the series on Escherichia coli [10]) was > 100 µg/mL each time. In the series with Staphylococcus aureus [5], this compound gave an MBIC90 of 36.5 µg/mL. For the same compound, in the series on Bacteria, the inhibition result was “inactive”.

What is called inhibition is the relative decrease from the control value, in per cent. For orientation: IC50 means the point on the concentration scale where inhibition reaches its midpoint.
